# Laboratory results reported in PubChem BioAssay AID624467 (The Scripps Research Institute Molecular Screening Center, 2012).
# Several values for one entry are separate records, joined by “and”; a condition that tells them apart may be missing. Equal entries are not always repeated. Among all 360,000 compounds or so, about 3,600 (1%) were called active. Shown is part of a subset that was picked to be rich in actives. Unmarked numbers belong to inactive results.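 Rule for the calls: active = activation above the mean activation of all test compounds in the run plus 3 SD (cut at about 38% in these data); inactive = the rest.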
# Target: Trace amine-associated receptor 1 (Homo sapiens) (UniProt Q96RJ0)
# Assay: human TAAR1 agonists, primary screen, Fluo-8 calcium fluorescence, CHO RD-HGA16 cells (AID 624467)
# Details: CHO RD-HGA16 TAAR1, Fluo-8 calcium fluorescence; at 3 µM; active compounds read high; vehicle wells 0%, saturating PEA agonist 100%
# How it was run: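 Benchmarks: low control DMSO, high control PEA (EC100); System: CHO RD-HGA16 cells carrying human TAAR1 plus Gα16; Detection: Fluo-8 fluorescence, 5 s baseline then 140 s kinetic read; Schedule: 17-24 h plating, Fluo-8 75 min 37 °C, 30 min RT; Read-out basis: % activation from peak over basal fluorescence ratio, DMSO-to-PEA scaled.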
# Chain of Trace amine-associated receptor 1 (Homo sapiens) (Q96RJ0 whole entry, looked up): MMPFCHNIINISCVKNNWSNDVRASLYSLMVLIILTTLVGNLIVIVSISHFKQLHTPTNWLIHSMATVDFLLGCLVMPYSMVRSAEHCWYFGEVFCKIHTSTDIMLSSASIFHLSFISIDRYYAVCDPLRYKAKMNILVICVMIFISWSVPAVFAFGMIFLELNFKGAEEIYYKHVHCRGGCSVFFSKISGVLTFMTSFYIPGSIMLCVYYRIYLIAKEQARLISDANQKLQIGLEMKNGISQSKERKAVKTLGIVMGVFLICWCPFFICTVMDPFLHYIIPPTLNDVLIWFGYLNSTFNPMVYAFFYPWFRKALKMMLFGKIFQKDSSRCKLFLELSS
row,SMILES,activation
1,COc1ccc(CCNCc2c(-c3ccccc3)n(C)c3ccccc23)cc1,37.6% (active)
2,C=CCNC(=O)COc1coc(CN2CCN(Cc3ccccc3)CC2)cc1=O,2.55%
3,Cc1onc(-c2ccccc2)c1C(=O)NNC(=S)NC(=O)c1ccc(F)cc1,112% (active)
4,O=C(Nc1ccc(F)cc1)Nc1nnc([C@H]2C[C@H](O)[C@@H](CO)O2)s1,45% (active)
5,CCc1nn(CCCN2CCN(c3cccc(Cl)c3)CC2)c(=O)n1CCOc1ccccc1,5.08% and 3.96%
6,CCC(c1nnnn1Cc1ccco1)N(CCc1ccccc1)Cc1cc2cccc(C)c2[nH]c1=O (centres undefined),43.8% (active)
7,Clc1cccc2c1C1CC2CCN1Cc1ccccc1 (centres undefined),-1.9%
8,CCN(CC(=O)Nc1c(F)cccc1F)C(=O)c1ccc(S(=O)(=O)N2CCCCC2)cc1,8.1%
9,CCCCCc1c(-c2ccc(OC)c(OC)c2)ncn1CCc1ccccc1OC,60.6% (active)
10,Cc1noc(C)c1COC(=O)Cn1c(C)nc2ccccc21,1.89%
11,Cc1ccc(N2C(=O)C(NC(=O)c3c(F)cccc3F)(C(F)(F)F)C3=C2CC(C)(C)CC3=O)cc1 (centres undefined),0.87%
12,CN(C)CCCNC(=S)N1CCN(c2nc(-c3ccccc3)cs2)CC1,3.41%
13,COc1cc2c(cc1OC)CN(C(C)C(=O)Nc1cccc(S(=O)(=O)N3CCOCC3)c1)CC2 (centres undefined),0.59%
14,CSCCC(NS(=O)(=O)c1ccc2c(c1)oc(=O)n2C)C(=O)NC1CCCc2ccccc21 (centres undefined),4.94%
15,CCN(CC)C(=O)CS(=O)CC(=O)Nc1cc(OCCOC)c(Cl)cc1Cl (centres undefined),5.84%
16,COc1cc(OC)cc(C(=O)NC(C(=O)N2CCC2)C(C)C)c1 (centres undefined),0.84%
17,Cc1cccc2cc(CN(Cc3nnnn3Cc3ccccc3)C3CCCC3)c(=O)[nH]c12,12%
18,Cc1nc2c(C(=O)NCc3cccs3)cnn2c(C)c1Cc1ccc(F)cc1,-1.18%
19,CCOC(=O)[C@]12CCCC=C1N(CCC1=CCCCC1)C(=O)[C@H](CC(=O)N1CCOCC1)C2,-0.62%
20,CCc1ccc(N2CC(O)=C(c3nc4ccccc4c(=O)[nH]3)C2=N)cc1,7.2%
21,CCOC(=O)N(Cc1ccccc1)C1CC1,3.18%
22,COc1ccc(C(=O)NC(=O)CSc2nnc(-c3ccco3)n2-c2ccccc2)cc1,1.34%

row,SMILES,activation
1,COc1ccc(N(C)C(=O)C2CCN(S(=O)(=O)c3cccc4nsnc34)CC2)cc1,2.99%
2,Cc1ccccc1NC(=O)Cc1nc(COC(=O)c2ccc(C(F)(F)F)cc2)cs1,6.08%
3,CCc1ccc(-c2nn(-c3ccccc3C)cc2C(=O)N2CCN(C3CCS(=O)(=O)C3)CC2)cc1 (centres undefined),1.27%
4,O=C1NC[C@H](CCCCN2C[C@H](Cc3ccc(O)cc3)N(CC3CCCCC3)C(=O)C2=O)N(CCc2ccccc2)C1=O,-0.06%
5,COc1ccccc1-c1c(C#N)c(N)nc2c1CCC2,-0.25%
6,CCOC(=O)Cn1c2c(n(-c3ccc(F)cc3)c1=O)C=C(c1ccccc1)[C@@H](C)C(C(=O)N(C)C1CCCCC1)=C2,-1.16%
7,Nc1c(C(=O)c2cccs2)sc2nsc(SCCN3CCCCC3)c12,95.1% (active)
8,COc1ccc(CC(N)c2csc(NC(=O)Cc3ccccc3)n2)cc1 (centres undefined),56.1% (active)
9,COc1ccc(C(=O)OCC(=O)NCC2CCCO2)cc1[N+](=O)[O-] (centres undefined),-0.84%
10,CC1CCN(c2c(NCc3ccc(C(=O)NCc4ccccc4)cc3)c(=O)c2=O)CC1,0.05%
11,O=C(Cn1c(N2CCN(C/C=C/c3ccccc3)CC2)nc2ccccc21)c1ccccc1,7.57%
12,O=C1CCN(C(=O)Nc2ccccc2)N1,3.7%
13,CC(=O)c1ccc(Nc2nc(C(N)c3ccccc3)cs2)cc1 (centres undefined),4.52%
14,CCCCOc1ccc(CSC(=N)N)cc1[N+](=O)[O-],68.2% (active)
15,CCCOC(=O)c1ccc(N2C(=O)c3ccccc3C2=O)cc1,-1.04%
16,CCn1cc(CN2CCC(C(=O)Nc3cccc(-c4cccc(Cl)c4)c3)CC2)c(C)n1,19.7%
17,COC(=O)[C@]12C[C@H](CC(=O)NCc3ccccc3)C(=O)N(CCC3=CCCCC3)C1=C[C@H](C(C)(C)C)O[C@@H]2C,-2.08%
18,CCOc1ccc(Cl)cc1-c1cc(C(=O)NCc2cccs2)[nH]n1,0.34%
19,CCCCCCCCN1C(=O)[C@@H](CC(=O)NCCCC)C[C@@]2(C(=O)OC)C1=C[C@H](C(C)(C)C)O[C@@H]2C,-1.86%
20,COc1ccc(-c2cn[nH]c2-c2ccc(OC)cc2)cc1,5.38%
21,Cc1[nH]nc2c1C(c1ccc(Br)cc1)NC2=O (centres undefined),0.5%
22,CC1(C)CC(=O)C=C(c2ccccc2CO)C1=O,0.98%
